Holding throughout (type): ADME
The nature of series [1]: General acid and general base rate constant (10e4kA-) required for the formation of m-nitrothiophenol disulfide. The procedure, abridged:
(§1)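 Isoalloxazine-catalyzed oxidation of m-nitrothiophenol to its disulfide was quantified by HPLC in phosphate buffer (0.08-0.4 M, pH 7-9) with ionic strength held at 0.4 M (KCl). Isoalloxazine stocks in dry methanol/dichloromethane were diluted into aqueous-methanolic reactions. At fixed pH, k_obs/[mNTP] was plotted against buffer base fraction. The slopes were then plotted against [AH]/[A−] to give k_AH (slope) and k_A− (intercept). Values are the mean of two determinations.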

Series [2] is described as follows: […] rate constant (10e7kAH) required for the formation of m-nitrothiophenol disulfide. The method in brief:
as §1

A short description of series [3]: Spontaneous rate constant (10e6 ko) required for the formation of m-nitrothiophenol disulfide. The procedure, abridged: as §1

Each structure is given as a SMILES string.

Consider `O=c1nc2n(-c3ccccc3)c3ccccc3nc-2c(=O)n1CCCCCCCCS`, for which, in series [1], the kA- came out at 0.1 M⁻¹ s⁻¹. For the same compound, in series [2], the kAH turned out to be 6.8 M⁻¹ s⁻¹. Moreover, in series [3], the “k'o” value came to 3 M⁻¹ s⁻¹.
As to `Cn1c2nc(=O)n(CCCCCCCCS)c(=O)c-2nc2ccc(C#N)cc21`, the kA- in series [1] was found to be 2.3 M⁻¹ s⁻¹. The kAH in series [2] worked out at 131.7 M⁻¹ s⁻¹. Also, in series [3], the “k'o” value was found to be 4.6 M⁻¹ s⁻¹.

The record behind these values is ChEMBL document CHEMBL1125843, “Electron-deficient isoalloxazines: model systems for disulfide prodrug formation” (J Med Chem, 1991).
